B1: NELF-E aptamer (parent)
chain: CCCAACGACUGCCGAGCGAGAUUACGCUUGAGCGCCCCACUGAGGAUGCCCACGGGCGAUUGGGGCACGG

Variants of: B1
Assay: HiTS-RAP
Details: with NELF-E (Drosophila)
In short: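 Kd came from weighted Hill fits to the first binding curve, with intensities normalised to sequencing intensity and averaged per sequence, keeping only fits whose variance was below 1,000,000. That curve was imaged on an Illumina GAIIx flowcell, where sequenced aptamer DNA templates with a T7 promoter and ter site had been transcribed in situ by T7 RNA polymerase and halted by GST-Tus (30 minutes, 37°C). Before each image, clusters equilibrated for 30 minutes at room temperature with NELF-E-mOrange at 0.064 to 1000 nM in HEPES binding buffer.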

CCCAACGACGGCCGAGCGAGAUUACGCUUGAGCGCCCCACCGAGGAUGCCCACGGGCGAUUGGGGCACGG [U10G U41C] and CCCAACGACUGCCGAGCGAGAUUACGCUUGAGCGCCCCACUGAGGAUGCCCACGGGCCAUUGGGGCACGG [G58C] are within 1.5-fold of each other in Kd: 76.2 nM for the first, 65.3 nM for the second.

CCCAUCGACAGCCGAGCGAGAUUACGCUUGAGCGCCCCACUGAGGAUGCCCACGGGCGAUUGGGGCACGG [A5U U10A] and CCCAACAACUGCCGAGCGUGAUUACGCUUGAGCGCCCCACUGAGGAUGCCCACGGGCGAUUGGGGCACGG [G7A A19U] are within 1.5-fold of each other in Kd: 7.7 nM for the first, 8.57 nM for the second.

First: CCCAACGUCUGCCGAGCGAUAUUACGCUUGAGCGCCCCACUGAGGAUGCCCACGGGCGAUUGGGGCACGG [A8U G20U]
Second: CCCGACGACUGCCGAGCGAGAUUACGCUUGAGCGCCACACUGAGGAUGCCCACGGGCGAUUGGGGCACGG [A4G C37A]
The Kd of the first is 1.9-fold lower: 6.62 nM for the first, 12.3 nM for the second. The first binds more tightly here.

First: CCCAACGAGUGCCGAGCGAGAUUACGCUUGAGCGCCCCACUGAGGAUGCCCACGGGCGAUUAGGGCACGG [C9G G62A]
Second: CCCAACGUCUGCCGAGCGAGAUUACGCUUGAGCGCCCCACUGAGGAUGCCCACGGACGAUUGGGGCACGG [A8U G56A]
The Kd of the first is 1.6-fold higher: 26.9 nM for the first, 16.7 nM for the second. The second binds more tightly here.

First: CCCAACGACUGCUGAGCGAGAUUACGCUUGAGCGCCCCUCUGAGGAUGCCCACGGGCGAUUGGGGCACGG [C13U A39U]
Second: CCCAACGACUGCCGAGCGAGAGUACGCUUGAGCGCCCCACUGAGGAUGCCCCCGGGCGAUUGGGGCACGG [U22G A52C]
The Kd of the first is 3.1-fold higher: 20.4 nM for the first, 6.52 nM for the second. The second binds more tightly here.

CCCAACGACUGCCGAGCGAGAUUACGCUUGAGCGCCCCACUGAGGAUGCCCACGGGCGAUUGGGGCAAGG [C68A] and CCCAACGACAGCCGAGCGAGAUUACGCUUGAGCGCCCCACUGAGGAUGCCCACGGGUGAUUGGGGCACGG [U10A C57U] are within 1.5-fold of each other in Kd: 5.29 nM for the first, 5.96 nM for the second.

CCCAACGAGUGCAGAGCGAGAUUACGCUUGAGCGCCCCACUGAGGAUGCCCACGGGCGAUUGGGGCACGG [C9G C13A] and CCCAGCGACUGCCGAGCGAGAUUACGCUAGAGCGCCCCACUGAGGAUGCCCACGGGCGAUUGGGGCACGG [A5G U29A] are within 1.5-fold of each other in Kd: 7.19 nM for the first, 6.04 nM for the second.

CCCAACGACUGCCGAGCGAGAUUACGCUGGAGCGCCCCACUGAGGAUGCCCAGGGGCGAUUGGGGCACGG [U29G C53G] and CCCAAGGACUGCCGAGCGAGAUUACGCUUGAGCGCCCCACUGAGGAGGCCCACGGGCGAUUGGGGCACGG [C6G U47G] are within 1.5-fold of each other in Kd: 5.71 nM for the first, 6.93 nM for the second.

CCCAAUUACUGCCGAGCGAGAUUACGCUUGAGCGCCCCACUGAGGAUGCCCACGGGCGAUUGGGGCACGG [C6U G7U] and CCCAACGUCUGCCGAGCGAGAUUACGCUUGAGCGCCCCACUGAGGAUGCCCACGUGCGAUUGGGGCACGG [A8U G55U] are within 1.5-fold of each other in Kd: 6.71 nM for the first, 7.57 nM for the second.

CCCAACGACUGCCGAGCGAGAUUGCGCUUGAGCGCCACACUGAGGAUGCCCACGGGCGAUUGGGGCACGG [A24G C37A] and CCCAACGACUGCCGAGCGAGAGUACGCUUGAGCGCCCCACUGAGGAUGCCCACGGGCGAUUGGCGCACGG [U22G G64C] are within 1.5-fold of each other in Kd: 10.1 nM for the first, 6.91 nM for the second.

Compared with CCCAACUACUGCCGAGCGAGAUUACGCUUGAGCGCCCCUCUGAGGAUGCCCACGGGCGAUUGGGGCACGG [G7U A39U], CCCAACGACUGCCAAGCGAGAUUACGCUUGAGCGCCCCACGGAGGAUGCCCACGGGCGAUUGGGGCACGG [G14A U41G] is 4.7-fold lower in Kd: 26.9 nM for the first, 5.69 nM for the second.

Going from CCCAACGACUGCCGAGCGAGAUUACGCUGGAGCGCCCCACUGAGGAGGCCCACGGGCGAUUGGGGCACGG [U29G U47G] to CCCAGCGACUGCCGAGCGAGAUUACGCUUGAGCGCCCCACUGAGGAUGCCCACGGGCGAUUAGGGCACGG [A5G G62A], the Kd rises from 6.21 nM to 13.5 nM (2.2-fold). The first binds more tightly here.

Going from CCCAGCGACUGCCGAGCGAGAUUACGCUUGAGCGCCCCACUGAGGAUACCCACGGGCGAUUGGGGCACGG [A5G G48A] to CCCAACGUCUGCCGAGCGAGAUUACGCUUGAGCGCCCCACUGAGGAUGCCCACGGGUGAUUGGGGCACGG [A8U C57U], the Kd falls from 12.6 nM to 5.42 nM (2.3-fold). The second binds more tightly here.

Going from CCCAACGACCGCCGAGCGAGAUUACGCUUGAGCGCCCCACUGAGGAUGCCCACGAGCGAUUGGGGCACGG [U10C G55A] to CCCAACGAGUGCCGAGUGAGAUUACGCUUGAGCGCCCCACUGAGGAUGCCCACGGGCGAUUGGGGCACGG [C9G C17U], the Kd falls from 8.56 nM to 4.67 nM (1.8-fold).

Compared with CCCAACGACUGCCGAGCGAGAUUACGCUUGAGCGCCCCACUGAGGAUGCCCACGGGCGAUUGGGGCACGA [G70A], CCCAACGACUGCCUAGCGAGAUUACGCUUGAGCGUCCCACUGAGGAUGCCCACGGGCGAUUGGGGCACGG [G14U C35U] is 2.3-fold higher in Kd: 4.46 nM for the first, 10.1 nM for the second.

CCCGACGACUGCCGAGCGAGAUUAAGCUUGAGCGCCCCACUGAGGAUGCCCACGGGCGAUUGGGGCACGG [A4G C25A] and CCCAACGACUACCGAUCGAGAUUACGCUUGAGCGCCCCACUGAGGAUGCCCACGGGCGAUUGGGGCACGG [G11A G16U] are within 1.5-fold of each other in Kd: 6.24 nM for the first, 6.64 nM for the second.

Going from CCCAACGACUGCCAGGCGAGAUUACGCUUGAGCGCCCCACUGAGGAUGCCCACGGGCGAUUGGGGCACGG [G14A A15G] to CCCAACGACUGCCGAGCGAGAUGACGCUUGAGCGCCCCACUGAGGAUGCCCACGGGCGGUUGGGGCACGG [U23G A59G], the Kd rises from 6.1 nM to 57.5 nM (9.4-fold). The first binds more tightly here.

CCCAAGGUCUGCCGAGCGAGAUUACGCUUGAGCGCCCCACUGAGGAUGCCCACGGGCGAUUGGGGCACGG [C6G A8U] and CCCUACGACUGCCGAGCGAGAUUACGCUUGAGCGCCCCACUGAGGAUGCCCACGGGCGAUUGGGGCGCGG [A4U A67G] are within 1.5-fold of each other in Kd: 5.7 nM for the first, 5.89 nM for the second.

CCCAACGACGGCCGAGCGAGAUUACGCUUGAGCGCCCCACUGAGUAUGCCCACGGGCGAUUGGGGCACGG [U10G G45U] and CCCUACGACUGCGGAGCGAGAUUACGCUUGAGCGCCCCACUGAGGAUGCCCACGGGCGAUUGGGGCACGG [A4U C13G] are within 1.5-fold of each other in Kd: 7.35 nM for the first, 5.84 nM for the second.
